Laboratory results reported in ChEMBL document CHEMBL3576777, “Hypocoprins A-C: new sesquiterpenoids from the coprophilous fungus Hypocopra rostrata” (J Nat Prod, 2015).
Activity calls are given as the source filed them. The calls are words filed in the database; no cut-off is given here.

Columns and labels:
U2OS = assay: Cytotoxicity against human U2OS cells assessed as cell viability after 48 hrs by CellTiter-Blue assay; assay type: functional, cell-based
Procedure, shortened: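 Human osteosarcoma U2OS cells were seeded at 250 cells per well in 384-well format and incubated overnight. Each well received 50 nL of a 10 mM DMSO stock, in duplicate, then 48 h at 37 °C. CellTiter-Blue reagent was added, followed by a further 22 h at 37 °C. […] was read at 530/580 nm.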

Staphylococcus aureus [1] = assay: Antibacterial activity against Staphylococcus aureus ATCC 29213 by agar disk diffusion method; assay type: functional
Procedure, shortened: (§1)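 Agar disk diffusion following standard protocols; test material applied at 200 μg/disk; gentamicin at 20 μg/disk served as the standard. Organisms: S. aureus ATCC 29213, B. subtilis ATCC 6051, E. coli ATCC 25922 and C. albicans ATCC 14053. Read-out was the diameter of the inhibitory zone in mm.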

Bacillus subtilis [2] = assay: Antibacterial activity against Bacillus subtilis ATCC 6051 by agar disk diffusion method; assay type: functional, organism-based; procedure, shortened: as §1
Escherichia coli [3] = assay: Antibacterial activity against Escherichia coli ATCC 25922 by agar disk diffusion method; assay type: functional, organism-based; procedure, shortened: as §1
Candida albicans [4] = assay: Antifungal activity against Candida albicans ATCC 14053 by agar disk diffusion method; assay type: functional, organism-based; procedure, shortened: as §1
Escherichia coli [5] = assay: Antibacterial activity against Escherichia coli ATCC 25922 at 200 ug/disk by agar disk diffusion method; assay type: functional, organism-based; procedure, shortened: as §1
Staphylococcus aureus [6] = assay: Antibacterial activity against Staphylococcus aureus ATCC 29213 at 200 ug/disk by agar disk diffusion method; assay type: functional; settings: read-out: DIZ; procedure, shortened: as §1
Candida albicans [7] = assay: Antifungal activity against Candida albicans ATCC 14053 at 200 ug/disk by agar disk diffusion method; assay type: functional, organism-based; procedure, shortened: as §1
Bacillus subtilis [8] = assay: Antibacterial activity against Bacillus subtilis ATCC 6051 at 200 ug/disk by agar disk diffusion method; assay type: functional; settings: read-out: DIZ; procedure, shortened: as §1

Compound | IC50 (U2OS) | diameter of the inhibition zone (DIZ) (Staphylococcus aureus [1]) | Activity (Bacillus subtilis [2]) | Activity (Escherichia coli [3]) | Activity (Candida albicans [4]) | Activity (Staphylococcus aureus [1]) | Activity (Escherichia coli [5]) | zone of inhibition at 200 µg/disc (Staphylococcus aureus [6]) | Activity (Candida albicans [7]) | zone of inhibition at 200 µg/disc (Bacillus subtilis [8])
C/C1=C\C[C@@H](O)[C@](C)(O)[C@H]2C[C@@H]2C(C)(C)C[C@H]1O | > 10 µM | 9 mm |  |  |  |  |  |  |  | 
C=C1CC/C=C(\C)[C@H](O)CC(C)(C)[C@H]2C[C@H]12 | > 10 µM |  | inactive | inactive | inactive | inactive |  |  |  | 
C/C1=C\CC[C@](C)(O)[C@H]2C[C@@H]2C(C)(C)C[C@H]1O | > 10 µM |  |  |  |  |  | inactive | 13 mm | inactive | 13 mm
